Assay results published in ChEMBL document CHEMBL4834453, “Discovery of N-(6-(5-fluoro-2-(piperidin-1-yl)phenyl)pyridazin-3-yl)-1-(tetrahydro-2H-pyran-4-yl)methanesulfonamide as a brain-permeable and metabolically stable kynurenine monooxygenase inhibitor” (Bioorg Med Chem Lett, 2021).
In brackets after ≈: the same amount, converted by molar mass.

Key:
[1] = Metabolic stability in human liver microsomes assessed as intrinsic clearance incubated for 30 mins in presence of NADPH measured per mg protein; type: ADME, Microsome; conditions: for microsomal CLint: liver microsomes, read-out: CLH
Summary of the method: (§1)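 Compound incubated with human or rat hepatic microsomes plus NADPH at 37 °C for 30 min. Intrinsic clearance expressed as μL/min/mg protein.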

[2] = Metabolic stability in rat liver microsomes assessed as intrinsic clearance incubated for 30 mins in presence of NADPH measured per mg protein; type: ADME, Microsome; conditions: for microsomal CLint: liver microsomes, read-out: CLH; for CLH: microsomes, 0.5 h; summary of the method: as §1
[3] = Glutathione reactivity assessed as dansylatedGSH-compound conjugate formation in presence of human liver microsomes by fluorescence detector based HPLC analysis; type: physicochemical
Summary of the method: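 Reactive metabolite trapping: compound incubated with dansylated glutathione and human liver microsomes. dGSH-conjugate quantified by HPLC with fluorescence detection and reported in μmol/L.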

[4] = Plasma concentration in mouse at 10 mg/kg, po; type: ADME, organism-based; conditions: in vivo
Summary of the method: (§2)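 Mouse PK after a single oral dose (2 mg/kg; 10 mg/kg where marked). Plasma concentration given in ng/mL and brain concentration in ng/g tissue. Brain/plasma ratio computed from these. Values given as mean ± spread.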

[5] = Solubility of the compound at pH 1.2; type: physicochemical; conditions: buffer
[6] = Solubility of the compound at pH 7.4; type: physicochemical; conditions: buffer
[7] = Half life in mouse; type: ADME, organism-based; conditions: in vivo
[8] = Clearance in mouse; type: ADME, organism-based; conditions: in vivo
[9] = Drug concentration in mouse brain at 10 mg/kg, po measured per gm of tissue; type: ADME, organism-based; conditions: in vivo; summary of the method: as §2
[10] = Ratio of drug concentration in brain to plasma in mouse at 10 mg/kg, po; type: ADME, organism-based; conditions: read-out: BPR; summary of the method: as §2
[11] = Plasma concentration in mouse at 2 mg/kg, po; type: ADME, organism-based; conditions: in vivo; summary of the method: as §2
[12] = Ratio of drug concentration in brain to plasma in mouse at 2 mg/kg, po; type: ADME, organism-based; conditions: read-out: BPR; summary of the method: as §2
[13] = Drug concentration in mouse brain at 2 mg/kg, po measured per gm of tissue; type: ADME, organism-based; conditions: in vivo; summary of the method: as §2
[14] = Plasma concentration in cynomolgus monkey at 5 mg/kg, po measured after 2 hrs of administration; type: ADME, organism-based, Macaca fascicularis
Summary of the method: (§3)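 Cynomolgus monkeys (n=2) dosed orally. Blood and brain collected 2 h after dosing. Plasma (ng/mL) and striatum (ng/g) concentrations measured and the striatum/plasma ratio taken per animal and as the mean. Brain free concentration derived using protein binding ratio.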

[15] = Drug uptake in cynomolgus monkey striatum at 5 mg/kg, po measured after 2 hrs of administration; type: ADME, organism-based, Macaca fascicularis; conditions: read-out: Drug uptake; summary of the method: as §3
[16] = Ratio of drug level in cynomolgus monkey striatum to plasma at 5 mg/kg, po measured after 2 hrs of administration

Compound	microsomal CLint [1] [µL/min/mg]	microsomal CLint [2] [µL/min/mg]	Drug metabolism [3] [µmol/mL]	also measured
Cc1ccc(S(=O)(=O)Nc2ccc(-c3ccccc3N3CCCCC3)nn2)cc1	1.07	0.395	0.000852	Cp [4]: 808 ng/mL; solubility [5]: 163 µg/mL (≈ 399 µM); solubility [6]: < 1 µg/mL; half-life [7]: 18 min; clearance [8]: 67 mL/min/kg; Ct [9]: 230 ng/g; Kp [10]: 0.28
Cc1ccc(S(=O)(=O)Nc2ccc(-c3c(F)cccc3N3CCCCC3)nn2)cc1	0.478	0.339	0.000637	Cp [11]: 284 ng/mL; Kp [12]: 0.28; Ct [13]: 79 ng/g
O=S(=O)(CC1CCCCO1)Nc1ccc(-c2cc(F)ccc2N2CCCCC2)nn1 (stereo unspecified)	0.139	0.435	0	
O=C(O)c1cc(-c2ccc(Cl)c(OC3CC3)c2)ncn1				concentration at 2 h [14]: 15600 ng/mL; concentration at 2 h [15]: 64.8 ng/g; Kp at 2 h [16]: 0.004
Cc1ccc(S(=O)(=O)Nc2ccc(-c3cccc(F)c3N3CCCCC3)nn2)cc1	0.178	0.518	0.000146	

The next lines start with results.

microsomal CLint [1] [µL/min/mg]	microsomal CLint [2] [µL/min/mg]	Drug metabolism [3] [µmol/mL]	Compound	also measured
0.703	1.6	0.00049	O=S(=O)(CC1CCCC1)Nc1ccc(-c2cc(F)ccc2N2CCCCC2)nn1	
0.179		0	COCCS(=O)(=O)Nc1ccc(-c2cc(F)ccc2N2CCCCC2)nn1	CLH [2]: 0.05 µL/min/mg
0.156	< 0.05	0	CCS(=O)(=O)Nc1ccc(-c2cc(F)ccc2N2CCCCC2)nn1	
0.569	0.265	0	O=S(=O)(CC(F)(F)F)Nc1ccc(-c2cc(F)ccc2N2CCCCC2)nn1	
		0	COCCCS(=O)(=O)Nc1ccc(-c2cc(F)ccc2N2CCCCC2)nn1	CLH ([1]; microsomes, 0.5 h): 0.026 µL/min/mg; CLH [2]: 0.045 µL/min/mg
0.375	0.483	0.00011	CC(C)CS(=O)(=O)Nc1ccc(-c2cc(F)ccc2N2CCCCC2)nn1	
0.179	0.168	0	CCCS(=O)(=O)Nc1ccc(-c2cc(F)ccc2N2CCCCC2)nn1	
